From ChEMBL document CHEMBL4229344 (Eur J Med Chem, 2018) come the findings set out here.

The structures appear in SMILES notation. Activity calls are given as the source filed them. The rule behind the calls is not given here.

The target of assay [1] is Serine/threonine-protein kinase D3 (Homo sapiens) (UniProt O94806). Briefly: Binding affinity to wild-type human partial length PRKD3 (S543 to E863 residues) expressed in bacterial expression system assessed as residual binding level at 1 uM by Kinomescan method relative to control.
In assay [2] the target is Epidermal growth factor receptor (Homo sapiens) (UniProt P00533). Nature of the assay: Binding affinity to human partial length EGFR E746-A750del mutant expressed in bacterial expression system assessed as residual binding level at 1 uM by Kinomescan method relative to control. In outline: (§1)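 Kinome-wide single-concentration binding screen (KINOMEscan) at 1 μM against a panel of 468 purified kinases and mutants. Read-out is relative binding of each kinase compared with control. Selectivity across the panel was summarised as an S(10) score.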
Epidermal growth factor receptor (Homo sapiens), sequence (P00533 whole entry): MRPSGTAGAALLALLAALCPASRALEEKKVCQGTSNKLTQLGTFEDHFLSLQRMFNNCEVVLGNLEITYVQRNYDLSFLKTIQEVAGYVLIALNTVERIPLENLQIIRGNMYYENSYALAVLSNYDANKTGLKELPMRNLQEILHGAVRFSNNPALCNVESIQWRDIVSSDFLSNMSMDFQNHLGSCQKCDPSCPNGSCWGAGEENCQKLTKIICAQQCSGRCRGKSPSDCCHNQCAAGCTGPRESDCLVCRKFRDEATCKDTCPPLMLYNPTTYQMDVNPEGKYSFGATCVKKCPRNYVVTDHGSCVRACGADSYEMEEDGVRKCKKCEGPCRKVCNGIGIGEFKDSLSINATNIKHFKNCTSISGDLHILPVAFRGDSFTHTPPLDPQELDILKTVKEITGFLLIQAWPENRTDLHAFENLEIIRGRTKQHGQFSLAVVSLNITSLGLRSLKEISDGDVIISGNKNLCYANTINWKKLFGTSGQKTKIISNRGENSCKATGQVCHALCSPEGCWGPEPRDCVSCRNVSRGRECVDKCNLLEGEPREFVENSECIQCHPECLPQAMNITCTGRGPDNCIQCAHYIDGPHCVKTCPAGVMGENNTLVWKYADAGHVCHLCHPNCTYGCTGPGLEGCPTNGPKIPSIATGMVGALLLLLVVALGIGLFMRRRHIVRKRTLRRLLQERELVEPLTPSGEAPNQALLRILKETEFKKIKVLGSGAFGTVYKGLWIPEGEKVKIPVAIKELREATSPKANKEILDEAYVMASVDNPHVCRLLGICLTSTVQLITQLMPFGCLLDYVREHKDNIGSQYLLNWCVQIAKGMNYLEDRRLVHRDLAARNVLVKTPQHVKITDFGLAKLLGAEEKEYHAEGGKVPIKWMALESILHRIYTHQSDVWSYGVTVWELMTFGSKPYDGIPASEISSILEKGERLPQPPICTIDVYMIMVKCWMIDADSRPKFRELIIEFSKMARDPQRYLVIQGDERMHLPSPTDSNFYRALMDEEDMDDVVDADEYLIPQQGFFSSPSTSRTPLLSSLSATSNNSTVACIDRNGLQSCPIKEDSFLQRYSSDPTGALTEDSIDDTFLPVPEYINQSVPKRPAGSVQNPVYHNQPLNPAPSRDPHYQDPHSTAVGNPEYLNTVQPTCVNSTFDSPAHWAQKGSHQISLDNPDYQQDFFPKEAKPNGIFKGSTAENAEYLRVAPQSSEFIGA

The test system of assay [3] is Serine/threonine-protein kinase B-raf (Homo sapiens), P15056 [V600E]. Briefly: Binding affinity to human partial length BRAF V600E mutant (S429 to E741 residues) expressed in mammalian expression system assessed as residual binding level at 1 uM by Kinomescan method relative to control. Summed up:
as §1

In assay [4] the target is Cyclin-dependent kinase 2 (Homo sapiens) (UniProt P24941). Briefly: Binding affinity to wild-type human full length CDK2 (M1 to L298 residues) expressed in bacterial expression system assessed as residual binding level at 1 uM by Kinomescan method relative to control. Summed up:
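Single-concentration (1 μM) competition-binding screen run by KINOMEscan against a panel of 468 purified kinases and mutants. The read-out is the relative binding activity of the test compound to each kinase.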

Assay [5] concerns the target ALK tyrosine kinase receptor (Homo sapiens) (UniProt Q9UM73). Nature of the assay: Binding affinity to wild-type human partial length ALK (I1088 to E1409 residues) expressed in mammalian expression system assessed as residual binding level at 1 uM by Kinomescan method relative to control. Summed up:
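Single-concentration KINOMEscan (DiscoverX) binding screen at 1 μM against a panel of 468 purified kinases and mutants. The read-out is binding relative to control.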

Assay [6] concerns the target Calcium/calmodulin-dependent protein kinase type II subunit gamma (Homo sapiens) (UniProt Q13555). Briefly: Binding affinity to wild-type human partial length CAMK2G (R9 to A303 residues) expressed in bacterial expression system assessed as residual binding level at 1 uM by Kinomescan method relative to control.
Assay [7] addresses Tyrosine-protein kinase TXK (Homo sapiens) (UniProt P42681). Briefly: Binding affinity to wild-type human partial length TXK (L238 to W527 residues) expressed in bacterial expression system assessed as residual binding level at 1 uM by Kinomescan method relative to control.
Assay [8] concerns Tyrosine-protein kinase ABL1 (Homo sapiens), P00519 [E255K]. Nature of the assay: Binding affinity to human phosphorylated ABL1 E255K mutant (S229 to K512 residues) expressed in mammalian expression system assessed as residual binding level at 1 uM by Kinomescan method relative to control. Summed up: as §1
Tyrosine-protein kinase ABL1 (Homo sapiens), P00519 [E255K], sequence (P00519 whole entry E255K, the tested form may be a part): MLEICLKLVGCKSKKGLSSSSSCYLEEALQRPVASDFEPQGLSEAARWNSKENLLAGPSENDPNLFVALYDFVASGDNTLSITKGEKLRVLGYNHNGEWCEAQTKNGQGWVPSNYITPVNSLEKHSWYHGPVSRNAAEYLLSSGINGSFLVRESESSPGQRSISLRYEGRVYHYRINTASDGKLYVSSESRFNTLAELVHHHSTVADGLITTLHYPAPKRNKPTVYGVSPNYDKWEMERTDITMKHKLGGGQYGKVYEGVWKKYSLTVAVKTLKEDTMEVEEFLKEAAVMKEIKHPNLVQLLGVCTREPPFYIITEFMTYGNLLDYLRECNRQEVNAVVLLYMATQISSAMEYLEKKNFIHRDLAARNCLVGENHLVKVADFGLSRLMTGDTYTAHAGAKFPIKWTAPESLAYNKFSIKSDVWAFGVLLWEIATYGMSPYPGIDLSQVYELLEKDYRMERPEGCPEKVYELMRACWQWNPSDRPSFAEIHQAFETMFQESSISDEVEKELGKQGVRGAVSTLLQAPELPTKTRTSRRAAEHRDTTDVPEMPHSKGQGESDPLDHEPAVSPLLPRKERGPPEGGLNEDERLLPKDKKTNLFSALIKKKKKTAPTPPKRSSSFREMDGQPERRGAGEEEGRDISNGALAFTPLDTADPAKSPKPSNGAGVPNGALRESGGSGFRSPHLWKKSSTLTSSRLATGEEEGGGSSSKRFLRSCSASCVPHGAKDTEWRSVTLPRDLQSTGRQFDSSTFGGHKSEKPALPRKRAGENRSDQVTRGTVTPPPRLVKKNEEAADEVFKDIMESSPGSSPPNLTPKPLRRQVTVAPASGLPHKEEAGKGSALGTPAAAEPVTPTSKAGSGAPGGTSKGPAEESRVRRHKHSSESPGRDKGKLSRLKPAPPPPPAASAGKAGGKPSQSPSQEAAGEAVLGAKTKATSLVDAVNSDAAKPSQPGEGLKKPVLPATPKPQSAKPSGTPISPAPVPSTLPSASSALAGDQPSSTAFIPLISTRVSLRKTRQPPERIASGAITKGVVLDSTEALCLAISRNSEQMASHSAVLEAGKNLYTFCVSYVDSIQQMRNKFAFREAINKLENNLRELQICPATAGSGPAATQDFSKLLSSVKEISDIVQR
The target in assay [9] is Epidermal growth factor receptor (Homo sapiens) (UniProt P00533). Nature of the assay: Binding affinity to human partial length EGFR S752-I759del mutant expressed in bacterial expression system assessed as residual binding level at 1 uM by Kinomescan method relative to control. Summed up: as §1
Assay [10] deals with NCI-H1703. Nature of the assay: Induction of apoptosis in human NCI-H1703 cells assessed as cleaved PARP expression level at 0.3 to 10 uM after 72 hrs by Western blot analysis. The format is functional, cell-based. Summed up:
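Cells exposed to compound or DMSO for the stated periods, then lysed and immunoblotted for PARP and caspase-3 cleavage, with β-actin as loading control. NCI-H1703 stimulation used PDGF AA at 100 ng/mL.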
A general note: Immunoblotting shows a protein as a band on a membrane.

For assay [11], the target named is Death-associated protein kinase 1 (Homo sapiens) (UniProt P53355). Briefly: Binding affinity to wild-type human partial length DAPK1 (M1 to F296 residues) expressed in bacterial expression system assessed as residual binding level at 1 uM by Kinomescan method relative to control.
Assay [12] deals with Phosphatidylinositol 4,5-bisphosphate 3-kinase catalytic subunit alpha isoform (Homo sapiens), P42336 [I800L]. Nature of the assay: Binding affinity to human partial length PIK3CA I800L mutant (R108 to N1068 residues) expressed in mammalian expression system assessed as residual binding level at 1 uM by Kinomescan method relative to control. In outline: as §1
Phosphatidylinositol 4,5-bisphosphate 3-kinase catalytic subunit alpha isoform (Homo sapiens), P42336 [I800L], sequence (P42336 whole entry I800L, the tested form may be a part, canonical isoform): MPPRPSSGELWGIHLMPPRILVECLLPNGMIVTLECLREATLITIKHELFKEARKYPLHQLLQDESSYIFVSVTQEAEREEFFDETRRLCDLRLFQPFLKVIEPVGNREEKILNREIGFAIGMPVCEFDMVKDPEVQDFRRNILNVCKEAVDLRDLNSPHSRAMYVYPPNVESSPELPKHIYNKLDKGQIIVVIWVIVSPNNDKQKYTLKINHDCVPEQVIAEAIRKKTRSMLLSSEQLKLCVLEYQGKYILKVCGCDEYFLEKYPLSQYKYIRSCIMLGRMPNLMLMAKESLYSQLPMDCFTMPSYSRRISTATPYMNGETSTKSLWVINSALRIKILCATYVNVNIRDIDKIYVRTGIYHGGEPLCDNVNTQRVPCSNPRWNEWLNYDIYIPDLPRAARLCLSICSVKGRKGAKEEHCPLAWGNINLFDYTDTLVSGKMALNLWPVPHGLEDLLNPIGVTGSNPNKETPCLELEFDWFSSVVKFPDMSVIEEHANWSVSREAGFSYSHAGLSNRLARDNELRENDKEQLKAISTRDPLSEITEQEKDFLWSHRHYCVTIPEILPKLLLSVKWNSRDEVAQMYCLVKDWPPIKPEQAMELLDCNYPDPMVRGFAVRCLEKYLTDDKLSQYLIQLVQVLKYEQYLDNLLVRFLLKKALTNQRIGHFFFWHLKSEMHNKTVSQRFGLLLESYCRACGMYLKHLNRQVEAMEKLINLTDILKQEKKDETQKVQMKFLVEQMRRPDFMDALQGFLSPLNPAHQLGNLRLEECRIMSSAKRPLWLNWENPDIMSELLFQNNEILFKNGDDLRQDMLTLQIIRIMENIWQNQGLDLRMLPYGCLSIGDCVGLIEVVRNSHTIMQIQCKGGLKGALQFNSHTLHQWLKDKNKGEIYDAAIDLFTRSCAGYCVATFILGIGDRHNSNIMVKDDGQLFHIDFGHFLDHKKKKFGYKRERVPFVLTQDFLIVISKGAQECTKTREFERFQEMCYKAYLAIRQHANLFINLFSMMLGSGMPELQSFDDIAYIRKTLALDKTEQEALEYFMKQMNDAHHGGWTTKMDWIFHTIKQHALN
Assay [13] has as its target Tyrosine-protein kinase ABL1 (Homo sapiens, UniProt P00519). Nature of the assay: Inhibition of ABL1 (unknown origin) using poly(4:1 Glu,Tyr) peptide as substrate preincubated for 1 hr followed by addition of ATP and measured after 30 mins by ADP-Glo bioluminescence assay. (In general: In ADP-Glo the light output rises with the ADP produced.)
Assay [14] has as its system Receptor-type tyrosine-protein kinase FLT3 (Homo sapiens), P36888 [D835Y]. Briefly: Binding affinity to human partial length FLT3 D835Y mutant (Q580 to Y969 residues) expressed in bacterial expression system assessed as residual binding level at 1 uM by Kinomescan method relative to control. In outline:
as §1

Assay [15] has as its target Serine/threonine-protein kinase MAK (Homo sapiens) (UniProt P20794). Briefly: Binding affinity to wild-type human partial length MAK (M1 to P314 residues) expressed in bacterial expression system assessed as residual binding level at 1 uM by Kinomescan method relative to control. In outline: (§2)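 Kinome-wide competition binding screen against a panel of 468 purified kinases/mutants, with the test compound at a single concentration of 1 μM. Read-out is the relative binding activity of each kinase in the presence of compound.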

Assay [16] addresses Serine/threonine-protein kinase DCLK2 (Homo sapiens) (UniProt Q8N568). Nature of the assay: Binding affinity to wild-type human partial length DCAMKL2 (K273 to V664 residues) expressed in bacterial expression system assessed as residual binding level at 1 uM by Kinomescan method relative to control.
Assay [17] has as its target Serine/threonine-protein kinase PLK3 (Homo sapiens) (UniProt Q9H4B4). Briefly: Binding affinity to wild-type human partial length PLK3 (A42 to L334 residues) expressed in mammalian expression system assessed as residual binding level at 1 uM by Kinomescan method relative to control. In outline:
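KINOMEscan competition binding against a panel of 468 purified kinases/mutants, compound tested at 1 μM; readout is relative binding activity versus control.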

The target in assay [18] is Non-receptor tyrosine-protein kinase TNK1 (Homo sapiens) (UniProt Q13470). Nature of the assay: Binding affinity to wild-type human full length TNK1 (M1 to P661 residues) expressed in bacterial expression system assessed as residual binding level at 1 uM by Kinomescan method relative to control. Summed up:
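KINOMEscan competition binding against 468 purified kinases/mutants, test compound at 1 µM; residual binding relative to control.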

In assay [19] the target is Homeodomain-interacting protein kinase 1 (Homo sapiens) (UniProt Q86Z02). Briefly: Binding affinity to wild-type human partial length HIPK1 (M146 to I555 residues) expressed in mammalian expression system assessed as residual binding level at 1 uM by Kinomescan method relative to control. Summed up: as §2
For assay [20], the target named is Serine/threonine-protein kinase 25 (Homo sapiens) (UniProt O00506). Nature of the assay: Binding affinity to wild-type human partial length YSK1 (V14 to H295 residues) expressed in bacterial expression system assessed as residual binding level at 1 uM by Kinomescan method relative to control.
Serine/threonine-protein kinase 25 (Homo sapiens), sequence (O00506 whole entry, looked up, the tested form may be a part): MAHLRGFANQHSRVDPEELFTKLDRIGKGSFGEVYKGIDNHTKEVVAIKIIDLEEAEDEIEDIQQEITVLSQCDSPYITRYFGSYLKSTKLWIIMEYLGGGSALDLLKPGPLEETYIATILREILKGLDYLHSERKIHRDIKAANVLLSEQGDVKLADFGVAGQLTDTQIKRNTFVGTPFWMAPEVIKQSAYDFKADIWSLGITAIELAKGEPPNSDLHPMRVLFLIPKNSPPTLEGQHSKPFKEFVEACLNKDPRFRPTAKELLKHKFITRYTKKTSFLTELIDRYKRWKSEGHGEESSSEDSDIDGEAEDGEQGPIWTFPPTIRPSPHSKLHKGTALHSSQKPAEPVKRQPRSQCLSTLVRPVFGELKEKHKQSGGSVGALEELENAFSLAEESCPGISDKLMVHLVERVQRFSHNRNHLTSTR

Calcium/calmodulin-dependent protein kinase type II subunit gamma (Homo sapiens), sequence (Q13555 whole entry, the tested form may be a part): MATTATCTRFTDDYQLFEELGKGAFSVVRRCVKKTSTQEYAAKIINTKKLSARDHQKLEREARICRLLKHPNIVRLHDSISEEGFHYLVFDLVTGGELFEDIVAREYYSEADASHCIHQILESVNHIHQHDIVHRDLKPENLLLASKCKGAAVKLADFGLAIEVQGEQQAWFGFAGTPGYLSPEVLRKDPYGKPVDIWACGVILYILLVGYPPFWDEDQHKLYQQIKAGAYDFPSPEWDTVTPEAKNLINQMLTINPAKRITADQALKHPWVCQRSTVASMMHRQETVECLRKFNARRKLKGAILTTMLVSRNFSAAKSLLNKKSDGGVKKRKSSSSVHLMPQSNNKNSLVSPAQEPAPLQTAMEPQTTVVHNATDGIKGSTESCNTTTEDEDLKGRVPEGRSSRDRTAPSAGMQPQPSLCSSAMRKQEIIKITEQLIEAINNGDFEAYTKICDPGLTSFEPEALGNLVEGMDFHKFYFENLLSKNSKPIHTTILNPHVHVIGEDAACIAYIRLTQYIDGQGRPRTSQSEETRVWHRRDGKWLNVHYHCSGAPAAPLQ
Non-receptor tyrosine-protein kinase TNK1 (Homo sapiens), sequence (Q13470 whole entry, the tested form may be a part): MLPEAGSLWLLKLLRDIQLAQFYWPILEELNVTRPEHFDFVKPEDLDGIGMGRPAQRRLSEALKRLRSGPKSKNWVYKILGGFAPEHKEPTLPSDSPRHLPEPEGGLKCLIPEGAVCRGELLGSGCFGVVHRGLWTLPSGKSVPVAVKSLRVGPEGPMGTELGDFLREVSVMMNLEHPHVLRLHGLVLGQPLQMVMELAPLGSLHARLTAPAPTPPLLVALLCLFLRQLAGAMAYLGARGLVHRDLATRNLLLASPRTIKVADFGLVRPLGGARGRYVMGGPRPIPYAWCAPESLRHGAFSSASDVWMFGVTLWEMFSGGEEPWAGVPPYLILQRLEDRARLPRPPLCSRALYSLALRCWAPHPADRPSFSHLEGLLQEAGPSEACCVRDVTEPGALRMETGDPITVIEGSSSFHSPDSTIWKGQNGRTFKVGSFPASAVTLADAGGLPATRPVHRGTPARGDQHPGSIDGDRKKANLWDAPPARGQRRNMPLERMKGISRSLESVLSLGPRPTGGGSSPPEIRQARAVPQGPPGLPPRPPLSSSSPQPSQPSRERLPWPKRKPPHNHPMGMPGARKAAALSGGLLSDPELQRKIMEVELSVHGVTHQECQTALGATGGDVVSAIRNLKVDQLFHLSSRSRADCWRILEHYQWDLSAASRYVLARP

In general, IC50 refers to the concentration needed to halve the response being measured. For the compound `Cc1ccc(NC(=O)c2ccc(CN(CCN(C)C)C(=O)c3cccnc3)cc2)cc1Nc1nccc(-c2cccnc2)n1`, the Activity was found to be 100% in assay [1]; 100% in [2]; 49% in assay [3]; 95% in [4]; 100% in assay [5]; 93% in assay [6]. Also, the Activity is 100% in [7]; 80% in assay [8]; 90% in assay [9]; 96% in assay [11]; 79% in [12]; 95% in assay [14]. Further, the Activity in assay [15] stood at 92%; in [16], 96%; in assay [17], 79%; in [18], 87%; in assay [19], 79%; in assay [20], 100%. The outcome in assay [10] was inactive. In addition, in assay [13], the concentration for half-maximal inhibition (IC50) is above 10 µM.
